ChEMBL document CHEMBL1133285, “Simple bi- and tricyclic inhibitors of human steroid 5alpha-reductase” (Bioorg Med Chem Lett, 2000)

What was measured:
[1] = molecular target: T1, 3-oxo-5-alpha-steroid 4-dehydrogenase 1 (Homo sapiens, UniProt P18405); assay: In vitro inhibitory activity against Steroid 5-alpha-reductase type I
T1 sequence (P18405 whole entry): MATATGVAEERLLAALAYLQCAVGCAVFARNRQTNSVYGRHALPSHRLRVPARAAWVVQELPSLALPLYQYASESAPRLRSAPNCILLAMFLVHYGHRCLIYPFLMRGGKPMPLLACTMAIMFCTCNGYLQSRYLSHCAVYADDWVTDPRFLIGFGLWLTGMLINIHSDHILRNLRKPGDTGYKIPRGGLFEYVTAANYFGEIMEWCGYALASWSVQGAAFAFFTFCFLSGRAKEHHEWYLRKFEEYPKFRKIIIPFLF

[2] = molecular target: T2, 3-oxo-5-alpha-steroid 4-dehydrogenase 2 (Homo sapiens) (UniProt P31213); assay: In vitro inhibitory activity against Steroid 5-alpha-reductase type 2 at a concentration of 40 uM
T2 sequence (whole entry): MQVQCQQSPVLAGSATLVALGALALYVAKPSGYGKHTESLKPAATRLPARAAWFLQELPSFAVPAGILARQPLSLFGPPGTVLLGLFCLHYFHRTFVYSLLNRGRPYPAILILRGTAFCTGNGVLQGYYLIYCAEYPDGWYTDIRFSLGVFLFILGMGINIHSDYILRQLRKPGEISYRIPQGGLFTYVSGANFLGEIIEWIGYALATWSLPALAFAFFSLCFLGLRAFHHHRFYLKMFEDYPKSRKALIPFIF

[3] = molecular target: T3, 3-oxo-5-alpha-steroid 4-dehydrogenase 2 (Homo sapiens, UniProt P31213); assay: In vitro inhibitory activity against Steroid 5-alpha-reductase type 2
T3 sequence (P31213 whole entry): T2 sequence (whole entry)
In short: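 Type 2 SR enzyme preparation, with inhibitors prepared and tested as in the type 1 assay. The mixture of labelled (80 nM) and unlabelled testosterone substrate is incubated 1 h at 37 °C. Androgens are separated by HPLC and quantified by in-line flow radioactivity detection. The assay is calibrated with known type 2 inhibitors.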

[4] = molecular target: T2, 3-oxo-5-alpha-steroid 4-dehydrogenase 2 (Homo sapiens); assay: In vitro inhibitory activity against Steroid 5-alpha-reductase type 2 at a concentration of 10 uM

| Compound | IC50 [1] [nM] | inhibition [2] [%] | IC50 [3] [nM] | inhibition [4] [%] |
| --- | --- | --- | --- | --- |
| CN1C(=S)CC[C@@H]2c3ccccc3CC[C@H]21 | 1450 | 19.9 | – | – |
| CN1CC(c2ccccc2)CCC1=O (centres undefined) | 2480 | 13.5 | – | – |
| CN1CC(c2ccc(Cl)cc2)CCC1=S (centres undefined) | 3360 | 14 | – | – |
| O=C(O)c1ccc2c(c1)CCc1cc(/C=C/c3ccccc3)ccc1-2 | 152 | – | 340 | – |
| CN1C(=S)CC[C@@]2(C)C1=CCc1cc(Cl)ccc12 | 377 | 13.2 | – | – |
| CN1CC(c2ccc(/N=N/c3ccccc3)cc2)CCC1=O (centres undefined) | 302 | – | 579 | – |
| O=C(O)c1ccc2c(c1)CCc1cc(Br)ccc1-2 | – | – | – | 20 |
| CN1CC(c2ccc(Cl)cc2)CCC1=O (centres undefined) | 1690 | – | – | – |
| CN1C(=O)CC[C@@]2(C)C1=CCc1cc(Cl)ccc12 | 120 | – | – | – |
| CN1C(=S)CC[C@]2(C)c3ccc(Cl)cc3CC[C@@H]12 | 183 | 21.6 | – | – |
| CN1CC(c2ccc(/C=C/c3ccccc3)cc2)CCC1=O (centres undefined) | 107 | – | 617 | – |
